{"data": "Experimental data gathered from unrelated publications", "target": "Fibroblast growth factor receptor 4 (FGFR4, Homo sapiens, UniProt P22455)", "note": "Protocols differ between the studies behind these lines."}
{"Structure (SMILES)": "C[C@H]1CC[C@H](n2c3cnccc3c3cnc(Nc4ccc5c(n4)CCN(C(=O)CO)C5)nc32)CC1", "observed": "binding", "tested at": "1 µM", "measurement": "remaining binding", "result": "100%"}
{"Structure (SMILES)": "C=CC(=O)N1CCC[C@@H](n2nc(-c3ccc(Oc4ccccc4)cc3)c3c(N)ncnc32)C1", "observed": "enzyme activity", "action": "inhibitor", "tested at": "1 µM", "measurement": "inhibition", "result": "8%"}
{"Structure (SMILES)": "CC(C)S(=O)(=O)c1ccc2nccc(Nc3ccc4sc(C5CCCC5)nc4c3)c2c1", "observed": "enzyme activity", "action": "inhibitor", "tested at": "1 µM", "measurement": "activity vs control", "result": "108%"}
{"Structure (SMILES)": "COc1ccc2oc(-c3ccc4nc(N)oc4c3)c/c(=N\\c3ccccc3NC(=O)CCN)c2c1", "observed": "binding", "tested at": "1 µM", "measurement": "remaining binding", "result": "102%"}
{"Structure (SMILES)": "C1=C/COCc2cc(ccc2OCCN2CCCC2)Nc2nccc(n2)-c2cccc(c2)COC/1", "observed": "binding", "tested at": "0.1 µM", "measurement": "remaining binding", "result": "100%"}
{"Structure (SMILES)": "CCCCC(=O)Nc1ccc(-c2ccc3ncn(CCC)c(=O)c3c2)cn1", "observed": "binding", "method": "competition with immobilised ligand", "tested at": "0.5 µM", "measurement": "remaining binding", "result": "100%"}
{"Structure (SMILES)": "COc1ccc2[nH]c3c4[nH]c5ccc(OC)cc5c4c4c(c3c2c1)C(=O)NC4=O", "observed": "binding", "tested at": "1 µM", "measurement": "remaining binding", "result": "85%"}
{"Structure (SMILES)": "C=CC(=O)N1CCC([C@@H]2CCNc3c(C(N)=O)c(-c4ccc(Oc5ccccc5)cc4)nn32)CC1", "observed": "cell-free assay", "tested at": "1 µM", "measurement": "inhibition", "result": "10%"}
